In ChEMBL document CHEMBL1133662, “Novel 3-aminomethyl- and 4-aminopiperidine analogues of 1-[2-(diphenylmethoxy)ethyl]-4-(3-phenylpropyl)piperazines: synthesis and evaluation as dopamine transporter ligands” (J Med Chem, 2000):

What was measured:
[1] = molecular target: T1, Sodium-dependent noradrenaline transporter (Homo sapiens, UniProt P23975); experiment: Inhibition of [3H]NE reuptake by human norepinephrine transporter expressed in HEK293 cells; assay type: cell-based
[2] = molecular target: T1, Sodium-dependent noradrenaline transporter; experiment: Binding affinity at the norepinephrine transporter was measured using [125I]RTI-55 as a radioligand
[3] = molecular target: T2, Sodium-dependent dopamine transporter (Homo sapiens, UniProt Q01959); experiment: Inhibition of [125I]RTI-55 binding to dopamine transporter
T2 sequence (Q01959 whole entry): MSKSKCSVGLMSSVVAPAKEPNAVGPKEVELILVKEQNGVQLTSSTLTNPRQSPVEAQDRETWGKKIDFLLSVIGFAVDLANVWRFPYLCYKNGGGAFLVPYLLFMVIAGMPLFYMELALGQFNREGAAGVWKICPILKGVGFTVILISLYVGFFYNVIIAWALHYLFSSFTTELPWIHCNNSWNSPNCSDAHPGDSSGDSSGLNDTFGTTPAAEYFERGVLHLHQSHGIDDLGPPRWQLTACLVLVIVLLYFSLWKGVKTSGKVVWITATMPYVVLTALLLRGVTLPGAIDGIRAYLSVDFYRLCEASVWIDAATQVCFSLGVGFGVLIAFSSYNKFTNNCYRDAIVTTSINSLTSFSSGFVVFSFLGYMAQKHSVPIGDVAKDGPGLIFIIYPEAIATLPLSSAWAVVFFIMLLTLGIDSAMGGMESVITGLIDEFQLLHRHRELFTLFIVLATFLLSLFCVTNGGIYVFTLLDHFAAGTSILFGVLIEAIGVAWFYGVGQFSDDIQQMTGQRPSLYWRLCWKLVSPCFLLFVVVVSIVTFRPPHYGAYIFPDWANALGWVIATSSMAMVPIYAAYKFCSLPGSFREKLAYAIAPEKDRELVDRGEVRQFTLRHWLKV
How it was run: (§1)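 Membranes from HEK 293 cells expressing human DAT or SERT, lysed in 2 mM HEPES/1 mM EDTA, pelleted at 30000g and resuspended in 0.32 M sucrose (about 15 µg protein per assay). Incubated 90 min at room temperature in the dark, then filtered. Duplicate competition curves; IC50 converted to Ki by Cheng-Prusoff.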

[4] = Discrimination ratio of [3H]5-HT reuptake/SERT binding; assay type: functional
[5] = molecular target: Monoamine transporters; serotonin & dopamine (Homo sapiens) (UniProt P31645+Q01959); experiment: Selectivity ratio of SERT/DAT; assay type: protein assay
Chain of Monoamine transporters; serotonin & dopamine (Homo sapiens) (P31645 whole entry, looked up): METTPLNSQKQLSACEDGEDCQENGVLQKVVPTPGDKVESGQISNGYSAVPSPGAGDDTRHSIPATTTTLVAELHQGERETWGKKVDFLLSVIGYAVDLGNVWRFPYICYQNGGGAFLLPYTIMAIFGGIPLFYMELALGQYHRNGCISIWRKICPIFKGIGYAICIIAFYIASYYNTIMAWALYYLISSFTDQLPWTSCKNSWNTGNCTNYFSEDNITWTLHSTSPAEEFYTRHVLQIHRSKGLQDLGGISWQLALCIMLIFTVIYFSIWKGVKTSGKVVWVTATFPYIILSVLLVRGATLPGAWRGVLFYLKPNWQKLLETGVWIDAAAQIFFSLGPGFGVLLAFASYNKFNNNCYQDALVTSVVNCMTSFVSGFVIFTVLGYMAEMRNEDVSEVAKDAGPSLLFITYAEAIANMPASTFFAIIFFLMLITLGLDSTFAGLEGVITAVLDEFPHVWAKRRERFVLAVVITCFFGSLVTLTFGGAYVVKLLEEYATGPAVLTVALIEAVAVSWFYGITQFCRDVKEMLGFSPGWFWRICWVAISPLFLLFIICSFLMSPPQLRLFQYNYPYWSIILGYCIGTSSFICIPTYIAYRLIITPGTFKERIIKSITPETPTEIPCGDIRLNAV
Chain of Monoamine transporters; serotonin & dopamine (Homo sapiens) (Q01959 whole entry, looked up): as the sequence (Q01959 whole entry) above

[6] = molecular target: T3, Sodium-dependent serotonin transporter (Homo sapiens, UniProt P31645); experiment: Inhibition of [3H]5-HT reuptake in HEK293 cells expressing human serotonin transporter; assay type: cell-based
T3 sequence (P31645 whole entry): as the sequence (P31645 whole entry, looked up) above
How it was run: (§2)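 Confluent HEK 293 cells expressing human SERT or DAT were scraped into PBS and used as a suspension in Krebs HEPES at 25 °C. Drug (six concentrations, triplicate) was preincubated with cells 10 min. [3H]5-HT or [3H]DA (0.020 µM final) was added for 10 min, then uptake was stopped by filtration onto polyethyleneimine-soaked GF/C filters. IC50 from three independent experiments.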

[7] = Discrimination ratio of [3H]-DA reuptake/DAT binding; assay type: functional
[8] = molecular target: T3, Sodium-dependent serotonin transporter; experiment: Binding affinity for serotonin transporter using [125I]RTI-55; how it was run: as §1
[9] = molecular target: T2, Sodium-dependent dopamine transporter; experiment: Inhibition of [3H]dopamine reuptake in HEK293 cells expressing human dopamine transporter; assay type: cell-based; how it was run: as §2
[10] = molecular target: Monoamine transporters; Norepinephrine & dopamine (Homo sapiens) (UniProt Q01959+P23975); experiment: Selectivity ratio of NET/DAT; assay type: protein assay
Chain of Monoamine transporters; Norepinephrine & dopamine (Homo sapiens) (P23975 whole entry, looked up): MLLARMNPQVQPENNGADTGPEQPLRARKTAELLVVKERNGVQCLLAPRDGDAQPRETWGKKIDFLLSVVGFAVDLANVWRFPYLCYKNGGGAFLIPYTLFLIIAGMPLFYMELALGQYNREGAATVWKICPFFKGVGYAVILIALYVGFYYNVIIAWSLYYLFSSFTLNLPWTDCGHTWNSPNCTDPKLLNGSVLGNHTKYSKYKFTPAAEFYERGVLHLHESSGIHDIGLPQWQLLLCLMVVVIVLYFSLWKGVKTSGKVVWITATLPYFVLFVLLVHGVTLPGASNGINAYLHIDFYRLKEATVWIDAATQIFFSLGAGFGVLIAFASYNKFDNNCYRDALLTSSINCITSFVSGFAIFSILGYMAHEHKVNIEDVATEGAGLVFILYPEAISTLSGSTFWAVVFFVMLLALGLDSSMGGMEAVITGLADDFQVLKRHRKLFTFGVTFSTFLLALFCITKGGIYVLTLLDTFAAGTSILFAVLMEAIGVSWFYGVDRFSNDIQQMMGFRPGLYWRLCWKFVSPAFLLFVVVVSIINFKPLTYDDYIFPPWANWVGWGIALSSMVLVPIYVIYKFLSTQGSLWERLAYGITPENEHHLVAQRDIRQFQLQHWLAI
Chain of Monoamine transporters; Norepinephrine & dopamine (Homo sapiens) (Q01959 whole entry, looked up): as the sequence (Q01959 whole entry) above

T1 sequence (P23975 whole entry): as the sequence (P23975 whole entry, looked up) above

SMILES | IC50 [1] | Ki [2] | Ki [3] | Discrimination ratio [4] | Selectivity ratio [5] | IC50 [6] | Discrimination ratio [7] | Ki [8] | IC50 [9] | Selectivity ratio [10]
c1ccc(CCCN2CCN(CCOC(c3ccccc3)c3ccccc3)CC2)cc1 | 165 nM | 630 nM | – | – | – | – | – | – | – | –
CN(CCCc1ccccc1)C1CCN(CCOC(c2ccccc2)c2ccccc2)CC1 | 180 nM | 42 nM | 340 nM | 3.6 | 0.3 | 310 nM | 0.6 | 87 nM | 210 nM | 0.1
Fc1ccc(CCNC2CCN(CCOC(c3ccccc3)c3ccccc3)CC2)cc1 | 170 nM | 79 nM | 110 nM | 2.1 | 2 | 470 nM | 2.9 | 220 nM | 320 nM | 0.7
c1ccc(CCCNCC2CCCN(CCOC(c3ccccc3)c3ccccc3)C2)cc1 (configuration not stated) | 48 nM | 41 nM | 70 nM | 2.5 | 4.5 | 770 nM | 1.5 | 320 nM | 105 nM | 0.6
c1ccc(CCCNC2CCN(CCOC(c3ccccc3)c3ccccc3)CC2)cc1 | 230 nM | 120 nM | 160 nM | 7.1 | 0.4 | 390 nM | 2.5 | 55 nM | 390 nM | 0.8
CN(CCOC(c1ccccc1)c1ccccc1)C1CCN(CCCc2ccccc2)CC1 | 200 nM | 29 nM | 30 nM | 0.9 | 47.3 | 1910 nM | 11.1 | 1400 nM | 330 nM | 1
Fc1ccc(CCNCC2CCCN(CCOC(c3ccccc3)c3ccccc3)C2)cc1 (configuration not stated) | 190 nM | 190 nM | 87 nM | 2.1 | 10.2 | 1830 nM | 4.2 | 890 nM | 364 nM | 2.1
CN(CCc1ccc(F)cc1)CC1CCCN(CCOC(c2ccccc2)c2ccccc2)C1 (configuration not stated) | 350 nM | 110 nM | 90 nM | 4 | 5.9 | 2130 nM | 14 | 530 nM | 1260 nM | 1.3
Fc1ccc(CCN2CCCC(CNCCOC(c3ccccc3)c3ccccc3)C2)cc1 (configuration not stated) | 200 nM | 150 nM | 100 nM | 3.3 | 3.3 | 1130 nM | 4.8 | 350 nM | 500 nM | 1.5
c1ccc(CCCN2CCCC(CNCCOC(c3ccccc3)c3ccccc3)C2)cc1 (configuration not stated) | 97 nM | 23 nM | 18 nM | 3.8 | 11.9 | 820 nM | 8.1 | 210 nM | 150 nM | 1.3
c1ccc(CN2CCC(NCCOC(c3ccccc3)c3ccccc3)CC2)cc1 | 87 nM | 180 nM | 83 nM | 0.9 | 26 | 1860 nM | 3.2 | 2160 nM | 270 nM | 2.1
